Data from ChEMBL document CHEMBL1143619, “Synthesis and biological evaluation of aminopolyamines” (J Med Chem, 2005).

Assays:
[1] = system: L1210; assay: Inhibitory activity against L1210 cell growth for 96h; type: functional, cell-based; settings: Mus musculus, L1210, 96 h
In short: (§1)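 Murine leukemia L1210 cells grown with nine extracellular drug concentrations (0, 0.03, 0.1, 0.3, 1.0, 3, 10, 30, 100 µM); IC50 estimated from growth curves at 48 or 96 h; mean of at least two experiments.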

[2] = system: L1210; assay: Effect on Putrescine (PUT) levels after 48 hr treatment at 500 uM in L1210 cells; type: functional, Mus musculus
[3] = system: L1210; assay: Cellular concentration expressed in L1210 cells; type: functional, Mus musculus
[4] = system: L1210; assay: Effect on spermine (SPM) levels after 48 hr treatment at 500 uM in L1210 cells; type: functional, Mus musculus
[5] = system: L1210; assay: Effect on spermidine (SPD) levels after 48 hr treatment at 500 uM in L1210 cells; type: functional, Mus musculus
[6] = Effect on S-Adenosyl-methionine decarboxylase (AdoMetDC) activity in L1210 cells at 1 uM for 6 hr
[7] = target: Spermidine/spermine N(1)-acetyltransferase (SAT) (Mus musculus) (UniProt Q6P8J2+P48026); assay: Effect on Spermidine/spermine N1-acetyl transferase (SSAT) activity in L1210 cells at 10 uM for 48h; type: functional, cell-based
Spermidine/spermine N(1)-acetyltransferase (SAT) (Mus musculus), sequence (P48026 whole entry, looked up): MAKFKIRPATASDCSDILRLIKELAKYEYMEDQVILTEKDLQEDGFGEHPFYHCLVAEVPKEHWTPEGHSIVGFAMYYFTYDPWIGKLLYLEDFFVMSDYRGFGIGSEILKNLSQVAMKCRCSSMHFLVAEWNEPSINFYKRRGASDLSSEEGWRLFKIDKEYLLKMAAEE
Spermidine/spermine N(1)-acetyltransferase (SAT) (Mus musculus), sequence (Q6P8J2 whole entry, looked up): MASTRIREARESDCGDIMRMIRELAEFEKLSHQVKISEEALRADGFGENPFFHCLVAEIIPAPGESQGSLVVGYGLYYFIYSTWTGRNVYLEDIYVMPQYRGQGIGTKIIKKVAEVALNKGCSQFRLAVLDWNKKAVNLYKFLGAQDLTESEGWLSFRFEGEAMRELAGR

[8] = target: T1, Ornithine decarboxylase (Mus musculus) (UniProt P00860); assay: Effect on Ornithine Decarboxylase (ODC) activity in L1210 cells at 1 uM for 4 hr; type: functional, cell-based
T1 sequence (whole entry): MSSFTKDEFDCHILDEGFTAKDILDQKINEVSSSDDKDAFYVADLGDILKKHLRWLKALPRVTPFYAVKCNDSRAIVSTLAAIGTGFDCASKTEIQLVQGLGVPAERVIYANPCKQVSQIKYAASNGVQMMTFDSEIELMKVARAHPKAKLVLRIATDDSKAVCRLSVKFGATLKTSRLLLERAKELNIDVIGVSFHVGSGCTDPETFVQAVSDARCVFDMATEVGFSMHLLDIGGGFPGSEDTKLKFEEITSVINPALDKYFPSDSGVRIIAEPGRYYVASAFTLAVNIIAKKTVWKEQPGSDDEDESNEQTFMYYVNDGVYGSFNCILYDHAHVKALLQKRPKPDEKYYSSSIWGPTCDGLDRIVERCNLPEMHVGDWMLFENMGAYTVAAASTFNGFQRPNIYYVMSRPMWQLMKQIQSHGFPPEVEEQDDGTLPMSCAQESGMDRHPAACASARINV

[9] = system: L1210; assay: Effect on spermine (SPM) levels after 48 hr treatment at 50 uM in L1210 cells; type: functional, Mus musculus
[10] = system: L1210; assay: Effect on spermidine (SPD) levels after 48 hr treatment at 50 uM in L1210 cells; type: functional, Mus musculus
[11] = system: L1210; assay: Ability to inhibit [3H]SPD transport by L1210 cells; type: functional, cell-based, Mus musculus
In short: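 Ki from analogue inhibition of [3H]spermidine transport into murine leukemia L1210 cells, analysed as substrate-competitive inhibition; mean of at least two or three experiments.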

[12] = system: L1210; assay: Inhibitory activity against L1210 cell growth for 48 hr; type: functional, cell-based; settings: Mus musculus, L1210, 48 h; in short: as §1
[13] = system: L1210; assay: Effect on Putrescine (PUT) levels after 48 h treatment at 50 uM in L1210 cells; type: functional, Mus musculus
[14] = system: L1210; assay: Effect on spermine (SPM) levels after 48 h treatment at 150 uM in L1210 cells; type: functional, Mus musculus
[15] = system: L1210; assay: Effect on spermidine (SPD) levels after 48 hr treatment at 150 uM in L1210 cells; type: functional, Mus musculus
[16] = system: L1210; assay: Effect on Putrescine (PUT) levels after 48 hr treatment at 150 uM in L1210 cells; type: functional, Mus musculus

IC50 [1] [µM]	Activity [7] [%]	Activity [8] [%]	IC50 [12] [µM]	Compound	Activity [2]	Cellular concentration [3] [nmol/10^6 cells]	Activity [4]	Activity [5]	Activity [6] [%]	Activity [9]	Activity [10]	Ki [11] [µM]	Activity [13]	Activity [14]	Activity [15]	Activity [16]
> 100	97	100	–	FC(F)(F)CNCCCNCCCCNCCCNCC(F)(F)F	87	< 0.02	116	94	100	–	–	–	–	–	–	–
0.4	667	16	8	CCNCCCNCCC(N)CNCCCNCC (stereo not drawn)	–	3.1	–	–	58	32	7	33.7	26	–	–	–
–	–	–	–	CCNCCCNCCCCNCCCNCC [BIS(ETHYL)SPERMINE]	–	1.78	–	–	28	–	–	–	–	22	0	0
